# RBBP9 inh: human RBBP9 inhibitors, primary screen, biochemical, fluorescence polarization, FP-Rh probe, HTS | hit rate 0.2% among 220,000 | recombinant RBBP9 | inhibition, % at 7.94 µM;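 active = inhibition above the campaign mean of all tested compounds plus 3 SD, cut at about 14% in these data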;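 also: plate controls were DMSO wells with RBBP9 for no effect and wells lacking RBBP9 protein for full effect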
#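 Controls: DMSO-treated enzyme wells and wells lacking RBBP9 | Material: RBBP9 protein | Technique: Fluorescence polarization | Replication: Single well per compound, no replicates | Buffer or medium: Tris-NaCl-Pluronic buffer, pH 8.0 | Timing: 30 min compound preincubation, 45 min probe labeling, 25 °C | Read-out basis: Percent inhibition from mP, scaled between DMSO and no-protein wells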
# MDM2 E3 inh: MDM2-luciferase reporter signal enhancers, primary screen, MDM2 E3 ligase inhibitor project, cell-based, luminescence, 1536-well | hit rate 0.11% among 210,000 | cell-based MDM2 ubiquitination luciferase reporter, 2 h; 0 = plate control, 100 = twice control, blank-subtracted | signal enhancement, % at 5 µM;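 active = signal enhancement of 30% or more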;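 also: luminescence tracks abundance of the self-degrading MDM2-luciferase fusion protein; higher signal means inhibition of MDM2 E3 ligase activity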
# Target sequence (Q00987 whole entry, looked up, the tested form may be a part): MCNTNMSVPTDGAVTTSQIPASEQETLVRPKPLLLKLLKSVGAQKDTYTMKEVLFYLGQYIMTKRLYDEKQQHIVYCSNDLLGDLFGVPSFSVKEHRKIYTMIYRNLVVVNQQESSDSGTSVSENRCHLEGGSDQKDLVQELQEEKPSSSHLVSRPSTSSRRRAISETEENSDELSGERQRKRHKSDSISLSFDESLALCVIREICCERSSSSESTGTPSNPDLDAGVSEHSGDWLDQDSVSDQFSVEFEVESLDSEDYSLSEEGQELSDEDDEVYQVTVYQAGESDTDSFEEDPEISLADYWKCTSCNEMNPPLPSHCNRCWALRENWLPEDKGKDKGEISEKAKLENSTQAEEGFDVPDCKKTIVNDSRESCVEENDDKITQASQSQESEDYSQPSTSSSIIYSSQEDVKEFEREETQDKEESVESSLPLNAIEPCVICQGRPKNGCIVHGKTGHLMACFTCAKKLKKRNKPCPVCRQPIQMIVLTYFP
#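 Assay system: mammalian cells stably expressing self-ubiquitinating, self-degrading MDM2 E3–luciferase fusion. Quantity: 2000 cells in each well. Medium: DMEM culture medium. Compound dosing: single-point 5 µM. Timing: cell settling 4 h, compound treatment 2 h, both 37 °C. Technique: luciferase luminescence. Read-out basis: percent signal gain over controls, blank-subtracted. Benchmarks: plate controls and plate blanks.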
# Insulin prom inh: inhibitors of insulin promoter-driven GFP, primary screen, imaging, TRM-6 cells, eGFP reporter, cell count; reporter expression induced with tamoxifen; inhibition, % at 2 µM; hit rate 0.9% among 130,000;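 active = inhibition above the mean plus 3 SD, with well images judged a real hit on visual review, cut at about 60% in these data, passing the limit was not always enough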
# Ins promoter up: insulin promoter activators in MIN6 cells, imaging, high-content screening, mouse beta cells. MIN6 insulin promoter-GFP reporter; active compounds read high. hit rate 0.3% among 190,000. AID 1625, 2009. z-score at 5 µM;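 active = z-score above 3 at 5 µM with at least 500 cells counted in the well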
# Hsp70 activator: Hsp70 transcriptional activators, primary screen, cell-based, HeLa, Hsp70 promoter luciferase, luminescence, 10 µM. activation, % at 10 µM. hit rate 0.04% among 200,000. HeLa Hsp70 promoter luciferase reporter; scaled: vehicle 0, proteasome-inhibitor control 100%;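 active = activation above the mean across all tested compounds plus 3 SD, cutoff set per campaign, cut at about 5.5% in these data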;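 also: 100% = MG132 at 30 µM as the positive control and 0% = DMSO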
# Wee1 stabilizer: Wee1 degradation inhibitors, primary screen, cell-based, HeLa, Wee1K328M-luciferase, luminescence; HeLa Luc-Wee1K328M stability; 100% = proteasome inhibitor MG132 effect; reporter increase, % at 5 µM; hit rate 1.2% among 220,000;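 active = activation above the mean of all tested compounds plus 3 SD, set per screening run, cut at about 8.8% in these data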;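 also: cells exposed to compound for 20 h before luminescence read; 0% = DMSO alone and 100% = MG132 at 30 µM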
# The depositor's hits bear a star; i = inactive; u = inconclusive; x = no result shown. Sampled rows, rich in hits. Any-hit rate of the full collection: about 2.2%.
SMILES,RBBP9 inh,MDM2 E3 inh,Insulin prom inh,Ins promoter up,Hsp70 activator,Wee1 stabilizer
N#C/C(=C(/O)c1cccc(F)c1)c1nc2ccccc2s1,2,x,x,0.14,x,10*
COC(=O)Cn1c(=O)sc2ccccc21,3,-9,x,0.8,-1,10*
CCN(CC)c1nc2ccccc2[nH]1,-1,-23,72*,-0.32,0,-2
C=CCNC(=O)c1ccccc1NC(=O)Cc1ccccc1[N+](=O)[O-],-1,-19,x,0.84,0,-2
Cc1nn(C)c(C)c1CNC(=O)/C=C/c1ccccc1F,-5,-5,71*,0.06,0,-2
COc1ccc2[nH]c(=O)cc(C(=O)O)c2c1,5,0,x,1.2,0,0
O=C(Nc1ccc(F)cc1)N1CCOCC1,-8,-6,21,-0.76,0,-1
Cc1ccc(-n2c(=O)[nH]cc(C(=O)Nc3ccc4c(c3)OCCO4)c2=O)cc1C,1,4,86*,-0.14,0,-1
CCN(CC)S(=O)(=O)c1ccc(C(=O)NCc2ccc3c(c2)OCO3)cc1,-8,-14,79*,-0.68,0,0
CC1(C)CN(c2ccsc2C(=O)O)C1=O,-5,-2,x,0.28,0,5
CCOC(=O)N1CCN(c2ncnc3c2[nH]c2ccc(OC)cc23)CC1,-2,-9,91*,-0.23,0,1
Clc1ccc(OCc2cn3ccccc3n2)c2ncccc12,-3,6,x,0.08,0,9.9*
O=C(O)c1ccc2nc(-c3ccco3)c(-c3ccco3)nc2c1,2,2,47,1,1,7
COc1ccc2c(OC)cc(-c3ccccc3)nc2c1,9,x,100*,x,0,3
O=C(c1cc(Cl)cc(Cl)c1)N1CCOCC1,2,-5,87*,-0.07,0,-1
CC(C)c1ccc2c(c1)C1(NN=C(c3ccccc3)S1)C(=O)N2 (stereo not given),-2,45*,31,x,1,0
O=[N+]([O-])c1ccc(OCC(O)CN2CCN(c3ccccc3F)CC2)cc1 (stereo not given),-4,-3,x,x,0,1
O=C(OCCN1C(=O)c2cccc3c(N4CCOCC4)ccc(c23)C1=O)c1ccc(Cl)cc1,-7,-2,x,1.2,0,-2
NS(=O)(=O)c1cccc(NC(=O)CN2CCN(Cc3ccc4c(c3)OCO4)CC2)c1,-2,0,-22,0.38,0,1
CCCc1nccn1S(=O)(=O)c1cc(OC)ccc1OC,2,-6,75*,-0.34,0,2
O=C(CCC1CCCCC1)Nc1ccccc1O,-10,-6,-12,-1,0,6
CC1=NN(c2nc(-c3ccc(C)cc3)cs2)C(=O)C1N=Nc1ccc(C(N)=O)cc1 (stereo not given),-5,-15,-18,-0.21,0,9.9*
Cc1cc(C)n(-c2nnc(C)n2/N=C/c2ccccc2O)n1,5,-20,-5,-0.21,0,9.3*
Cc1cc(C)cc(N=C2NC(=O)/C(=C/c3cccs3)S2)c1,-10,4,-23,-0.12,0,-1
C=CCc1cccc(/C=N/NC(=O)c2ccccc2OC)c1O,8,-53,45,x,0,8.9*
SMILES,RBBP9 inh,MDM2 E3 inh,Insulin prom inh,Ins promoter up,Hsp70 activator,Wee1 stabilizer
C/C(=N\NC(=O)c1nn(C)c(C)c1Br)c1cccc(NC(=O)c2ccoc2C)c1,-5,-4,-8,-0.31,0,9.8*
Cc1ccc(/C=C/C(=O)NCc2cccs2)o1,0,-6,20,x,0,-1
Cn1c2ccccc2c(=O)c2c(=O)n(Cc3ccco3)c(-c3ccc(C(C)(C)C)cc3)nc21,-3,-3,x,-1.1,x,-3
CCOc1ccc2c(c1)OC(c1ccc(OC)cc1)(C(F)(F)F)NC2=O (stereo not given),-5,-17,x,0.05,0,4
CCOC(=O)N1CCN(c2ncnc3c2[nH]c2ccc(F)cc23)CC1,-2,-23,14,u,0,-2
COc1ccc(CCNC(=O)COC(=O)CCC(=O)c2ccc(F)cc2)cc1,-5,0,x,-0.32,0,11*
CS(=O)(=O)N1CCN(c2nc3ccc(Cl)cc3s2)CC1,-8,0,x,0.15,x,4
CCCCNC(=O)Nc1nnc(-c2ccc(Cl)cc2)o1,5,-9,-62,0.87,0,2
CC(C)C[C@H](NC(=O)c1nc[nH]c1C(=O)NCCCCCNC(=O)OC(C)(C)C)C(=O)OCc1ccccc1,-10,x,x,0.16,0,0
COc1ccc(-c2cc(N)n(S(=O)(=O)c3c(F)c(F)c(F)c(F)c3F)n2)cc1OC,-6,-22,50,-0.37,20*,-3
COc1ccccc1N1CCN(C(c2ccc(C)cc2)c2nnnn2C(C)C)CC1 (stereo not given),2,38*,36,-0.51,0,3
O=C(O)Cn1cnc2ccccc2c1=O,-4,-6,3,x,0,9.6*
COc1cccc(CSc2nc3ccccc3[nH]2)c1,-4,-10,x,0.56,0,9.0*
Cc1csc(NC(=O)C2CCN(S(=O)(=O)c3ccccc3F)CC2)n1,-11,-4,-111,-0.6,0,-4
Clc1ccc2nc(N3CCCCC3)sc2c1,-7,-19,x,-0.22,0,11*
COc1cc(C(=O)O)cc(Br)c1OC1CCCC1,5,-9,-103,0.48,0,-1
COC(=O)c1cc(NC(=O)c2cccc(Cl)c2)c(=O)oc1/C=C/Nc1cc(C)cc(C)c1,-5,-3,i,15*,-1,1
CCCN(CCC)S(=O)(=O)c1ccc(C(=O)NCc2ccc3c(c2)OCO3)cc1,-9,-33,x,-0.18,0,0
COc1ccc2[nH]c3c4c(ccc3c2c1)C(=O)C=CC4=O,84*,32*,x,-0.64,x,14*
CCCN(CCC)C(=O)C1CC(=O)OC12CCCCC2 (stereo not given),3,0,x,0.48,0,-3
Cc1cc(=O)oc2cc(OCC(=O)OCC(=O)NC3CC3)ccc12,-3,-9,x,3.8*,0,0
Cc1ccc(S(=O)(=O)Nc2nc(C)c(NC(=O)Nc3ccc(Cl)cc3Cl)s2)cc1,5,-8,x,-0.34,1,-2
